Activity calls are given as the source filed them. The calls are words filed in the database; no cut-off is given here.
Assays:
[1] = test system: EKVX; assay: Growth inhibition of human EKVX cells assessed as cell growth at 1 uM relative to untreated control; assay type: functional; details: read-out: Activity
Method in brief: (§1)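 Run externally at the National Cancer Institute as a 59-cell-line panel screen, with concentrations up to 100 μM. Growth was scored relative to control, where negative growth or total cell kill was possible. Data are in the Supporting Information.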

[2] = test system: SF-539; assay: Growth inhibition of human SF539 cells; assay type: functional; details: read-out: LC50 (the source's name)
[3] = test system: PC-3; assay: […] in RASSF1A gene expression in human PC3 cells at 5 uM after 3 days hrs by RT-PCR; assay type: functional, cell-based
[4] = test system: ACHN; assay: Growth inhibition of human ACHN cells assessed as cell growth at 100 nM relative to untreated control; assay type: functional; details: read-out: Activity
[5] = test system: MOLT-4; assay: Growth inhibition of human MOLT4 cells assessed as cell growth at 1 uM relative to untreated control; assay type: functional; details: read-out: Activity
[6] = test system: CCRF-CEM; assay: Growth inhibition of human CCRF-CEM cells assessed as cell growth at 1 uM relative to untreated control; assay type: functional; details: read-out: Activity
[7] = test system: NCI/ADR-RES; assay: Growth inhibition of human NCI/ADR-RES cells assessed as cell growth at 10 nM relative to untreated control; assay type: functional; details: read-out: Activity
[8] = test system: T47D; assay: Growth inhibition of human T47D cells assessed as cell growth at 1 uM relative to untreated control; assay type: functional; details: read-out: Activity
[9] = test system: A498; assay: Growth inhibition of human A498 cells assessed as cell growth at 100 nM relative to untreated control; assay type: functional; details: read-out: Activity
[10] = test system: NCI-H226; assay: Growth inhibition of human NCI-H226 cells assessed as cell growth at 1 uM relative to untreated control; assay type: functional; details: read-out: Activity
[11] = test system: T47D; assay: Growth inhibition of human T47D cells assessed as cell growth at 100 nM relative to untreated control; assay type: functional; details: read-out: Activity
[12] = test system: HCT-15; assay: Growth inhibition of human HCT15 cells; assay type: functional; method in brief: as §1
[13] = test system: LOX IMVI; assay: Growth inhibition of human LOXIMVI cells assessed as cell growth at 10 nM relative to untreated control; assay type: functional; details: read-out: Activity
[14] = test system: UACC-62; assay: Growth inhibition of human UACC62 cells assessed as cell growth at 1 uM relative to untreated control; assay type: functional; details: read-out: Activity
[15] = test system: IGROV-1; assay: Growth inhibition of human IGROV1 cells assessed as cell growth at 10 nM relative to untreated control; assay type: functional; details: read-out: Activity
[16] = test system: CCRF-CEM; assay: Growth inhibition of human CCRF-CEM cells assessed as cell growth at 10 nM relative to untreated control; assay type: functional; details: read-out: Activity
[17] = test system: HCT-15; assay: Growth inhibition of human HCT15 cells assessed as cell growth at 1 nM relative to untreated control; assay type: functional; details: read-out: Activity; method in brief: as §1
[18] = Growth inhibition of human […] cells assessed as cell growth at 1 nM relative to untreated control; assay type: functional; details: read-out: Activity
[19] = test system: U-251; assay: Growth inhibition of human U251 cells assessed as cell growth at 10 nM relative to untreated control; assay type: functional; details: read-out: Activity
[20] = test system: HOP-92; assay: Growth inhibition of human HOP92 cells assessed as cell growth at 100 nM relative to untreated control; assay type: functional; details: read-out: Activity; method in brief: as §1
[21] = test system: HOP-62; assay: Growth inhibition of human HOP62 cells assessed as cell growth at 100 nM relative to untreated control; assay type: functional; details: read-out: Activity; method in brief: as §1
[22] = test system: HL-60(TB); assay: Growth inhibition of human HL-60(TB) cells assessed as cell growth at 1 nM relative to untreated control; assay type: functional; details: read-out: Activity
[23] = test system: 786-0; assay: Growth inhibition of human 786-0 cells assessed as cell growth at 10 nM relative to untreated control; assay type: functional; details: read-out: Activity
[24] = Growth inhibition of human […] cells; assay type: functional
[25] = test system: M14; assay: Growth inhibition of human M14 cells assessed as cell growth at 1 nM relative to untreated control; assay type: functional; details: read-out: Activity
[26] = test system: SK-OV-3; assay: Growth inhibition of human SKOV3 cells assessed as cell growth at 10 uM relative to untreated control; assay type: functional; details: read-out: Activity
[27] = test system: OVCAR-5; assay: Growth inhibition of human OVCAR5 cells assessed as cell growth at 100 nM relative to untreated control; assay type: functional; details: read-out: Activity
[28] = test system: KM12; assay: Growth inhibition of human KM12 cells assessed as cell growth at 1 uM relative to untreated control; assay type: functional; details: read-out: Activity
[29] = test system: SR; assay: Growth inhibition of human SR cells assessed as cell growth at 1 uM relative to untreated control; assay type: functional; details: read-out: Activity
[30] = test system: CAKI-1; assay: Growth inhibition of human Caki1 cells; assay type: functional; method in brief: as §1
[31] = test system: IGROV-1; assay: Growth inhibition of human IGROV1 cells assessed as cell growth at 100 nM relative to untreated control; assay type: functional; details: read-out: Activity
[32] = test system: NCI-H226; assay: Growth inhibition of human NCI-H226 cells assessed as cell growth at 10 uM relative to untreated control; assay type: functional; details: read-out: Activity
[33] = test system: KM12; assay: Growth inhibition of human KM12 cells assessed as cell growth at 10 nM relative to untreated control; assay type: functional; details: read-out: Activity
[34] = test system: RXF 393; assay: Growth inhibition of human RXF393 cells assessed as cell growth at 10 uM relative to untreated control; assay type: functional; details: read-out: Activity
[35] = test system: SK-OV-3; assay: Growth inhibition of human SKOV3 cells assessed as cell growth at 10 nM relative to untreated control; assay type: functional; details: read-out: Activity
[36] = test system: RXF 393; assay: Growth inhibition of human RXF393 cells assessed as cell growth at 10 nM relative to untreated control; assay type: functional; details: read-out: Activity
[37] = test system: SN12C; assay: Growth inhibition of human SN12C cells assessed as cell growth at 10 nM relative to untreated control; assay type: functional; details: read-out: Activity
[38] = test system: SF-295; assay: Growth inhibition of human SF295 cells assessed as cell growth at 100 nM relative to untreated control; assay type: functional; details: read-out: Activity
[39] = test system: UACC-257; assay: Growth inhibition of human UACC257 cells assessed as cell growth at 1 uM relative to untreated control; assay type: functional; details: read-out: Activity
[40] = test system: 786-0; assay: Growth inhibition of human 786-0 cells assessed as cell growth at 10 uM relative to untreated control; assay type: functional; details: read-out: Activity
[41] = test system: M14; assay: Growth inhibition of human M14 cells; assay type: functional
[42] = test system: K562; assay: Growth inhibition of human K562 cells assessed as cell growth at 10 uM relative to untreated control; assay type: functional; details: read-out: Activity
[43] = test system: T47D; assay: Growth inhibition of human T47D cells assessed as cell growth at 10 uM relative to untreated control; assay type: functional; details: read-out: Activity
[44] = test system: TK-10; assay: Growth inhibition of human TK10 cells assessed as cell growth at 10 nM relative to untreated control; assay type: functional; details: read-out: Activity
[45] = test system: CAKI-1; assay: Growth inhibition of human Caki1 cells assessed as cell growth at 10 nM relative to untreated control; assay type: functional; details: read-out: Activity; method in brief: as §1
[46] = test system: SN12C; assay: Growth inhibition of human SN12C cells assessed as cell growth at 100 nM relative to untreated control; assay type: functional; details: read-out: Activity
[47] = test system: MDA-MB-231; assay: Growth inhibition of human MDA-MB-231 cells assessed as cell growth at 1 nM relative to untreated control; assay type: functional; details: read-out: Activity
[48] = test system: HOP-62; assay: Growth inhibition of human HOP62 cells assessed as cell growth at 1 uM relative to untreated control; assay type: functional; details: read-out: Activity; method in brief: as §1
[49] = test system: UO-31; assay: Growth inhibition of human UO31 cells; assay type: functional
[50] = read-out: LC50 (the source's name)

SMILES: COc1ccc2c(c1)[nH]c1c(C)c(OS(=O)(=O)c3cccc4c(N(C)C)cccc34)ccc12
- growth at 1 µM [1]: 35%
- CC50 [2]: > 100 µM
- Activity [3]: Active
- growth at 0.1 µM [4]: 97%
- growth at 1 µM [5]: 20%
- growth at 1 µM [6]: 1%
- growth at 0.01 µM [7]: 111%
- growth at 1 µM [8]: 15%
- growth at 0.1 µM [9]: 59%
- growth at 1 µM [10]: 51%
- growth at 0.1 µM [11]: 82%
- GI50 [12]: 4.35 µM
- TGI [12]: > 100 µM
- CC50 [12, 50]: > 100 µM
- growth at 0.01 µM [13]: 92%
- growth at 1 µM [14]: 28%
- growth at 0.01 µM [15]: 110%
- growth at 0.01 µM [16]: 92%
- growth at 0.001 µM [17]: 98%
- growth at 0.001 µM [18]: 99%
- growth at 0.01 µM [19]: 98%
- growth at 0.1 µM [20]: 91%
- growth at 0.1 µM [21]: 106%
- growth at 0.001 µM [22]: 88%
- growth at 0.01 µM [23]: 103%
- GI50 [24]: 2.84 µM
- TGI [24]: 24 µM
- CC50 [24, 50]: > 100 µM
- growth at 0.001 µM [25]: 102%
- growth at 10 µM [26]: 34%
- growth at 0.1 µM [27]: 103%
- growth at 1 µM [28]: 21%
- growth at 1 µM [29]: 13%
- GI50 [30]: 27.5 µM
- TGI [30]: > 100 µM
- CC50 [30, 50]: > 100 µM
- growth at 0.1 µM [31]: 98%
- growth at 10 µM [32]: 39%
- growth at 0.01 µM [33]: 102%
- growth at 10 µM [34]: -32%
- growth at 0.01 µM [35]: 95%
- growth at 0.01 µM [36]: 107%
- growth at 0.01 µM [37]: 92%
- growth at 0.1 µM [38]: 69%
- growth at 1 µM [39]: 51%
- growth at 10 µM [40]: 6%
- GI50 [41]: 50.2 µM
- TGI [41]: > 100 µM
- CC50 [41, 50]: > 100 µM
- growth at 10 µM [42]: 5%
- growth at 10 µM [43]: 2%
- growth at 0.01 µM [44]: 94%
- growth at 0.01 µM [45]: 86%
- growth at 0.1 µM [46]: 97%
- growth at 0.001 µM [47]: 97%
- growth at 1 µM [48]: 55%
- GI50 [49]: 13.6 µM
- TGI [49]: > 100 µM
- CC50 [49, 50]: > 100 µM

From ChEMBL document CHEMBL1157638, “Fluorescent epigenetic small molecule induces expression of the tumor suppressor ras-association domain family 1A and inhibits human prostate xenograft” (J Med Chem, 2010)
